Test results as given in ChEMBL document CHEMBL1765083, “Design, synthesis, and biological evaluation of thiazoles targeting flavivirus envelope proteins” (J Med Chem, 2011).

Experiments:
Yellow fever virus [1] = assay: Antiviral activity against Yellow fever virus 17D expressing IRES-luciferase gene infected in BHK cells assessed as inhibition of viral production after 36 hrs by luciferase reporter assay relative to control; format: functional
Procedure, shortened: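 Controls: uninfected, infected, and DMSO-treated infected cells. After ~36 h at 37 °C, 5% CO2, cells lysed and firefly luciferase luminescence read. IC50 from nonlinear regression versus DMSO-treated infected cells.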

[2] = Growth inhibition of BHK15 cells after 36 hrs by XTT assay; format: cell-based, Mesocricetus auratus; settings: hamster
Procedure, shortened: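 Uninfected confluent BHK-15 cells (MEM, 10% FBS) overlaid with serial compound dilutions from DMSO stocks, ~36 h at 37 °C, 5% CO2. Medium replaced, XTT substrate added, 2 h at 37 °C, then OD450 read. GI50 calculated relative to cells given 1% DMSO.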

Yellow fever virus [3] = assay: Antiviral activity against Yellow fever virus 17D expressing IRES-luciferase gene infected in BHK cells assessed as inhibition of viral production at 50 uM after 36 hrs by luciferase reporter assay; format: functional, cell-based
[4] = Therapeutic index, ratio of GI50 for BHK15 cells to EC50 for Yellow fever virus 17D; format: cell-based; settings: hamster, read-out: TI
[5] = Half life in rat plasma; format: ADME
Procedure, shortened: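 Reconstituted lyophilized rat plasma warmed 15 min at 37 °C, diluted with 0.01 M saline to 80% plasma, then warmed 5 min more. Compound in DMSO added; mixture kept at 37 °C. Timed aliquots quenched in methanol and centrifuged; supernatants analysed by C18 HPLC (85:15 methanol/water, room temperature). Half-life from regression of concentration versus time.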

SMILES | inhibition (INH) (Yellow fever virus [1]) | GI50 at 36 h [2] | EC50 (Yellow fever virus [3]) | selectivity ratio [4] | half-life [5]
COC(=O)c1sc(-c2ccc(Cl)cc2)nc1C=O | 99.9% | 36.4 µM | 42.8 µM | – | –
CONC(=O)c1sc(-c2ccc(Cl)cc2)nc1C(Br)Br | 93.6% | 81.4 µM | 1.7 µM | – | –
NC(=O)c1sc(-c2ccc(Cl)cc2)nc1C(Br)Br | 99.8% | 99.7 µM | 1.7 µM | – | –
CN(C)C(=O)c1sc(-c2ccc(Cl)cc2)nc1C(Br)Br | 93.2% | 163 µM | 20 µM | – | –
CNC(=O)c1sc(-c2ccc(Cl)cc2)nc1C(Br)Br | 99.7% | 74.6 µM | 1.8 µM | – | –
CCN(CC)C(=O)c1sc(-c2ccc(Cl)cc2)nc1C(Br)Br | 99.8% | 63.5 µM | 13.7 µM | – | –
C=CCNC(=O)c1sc(-c2ccc(Cl)cc2)nc1C(Br)Br | 99.9% | 40.8 µM | 1.6 µM | – | –
CCNC(=O)c1sc(-c2ccc(Cl)cc2)nc1C(Br)Br | 99.9% | 33.3 µM | 2.7 µM | – | –
C#CCNC(=O)c1sc(-c2ccc(Cl)cc2)nc1C(Br)Br | 99.7% | 23.9 µM | 1.7 µM | – | –
CCOC(=O)c1sc(-c2ccc(Cl)cc2)nc1C(Br)Br | 98.1% | 94.6 µM | 8.7 µM | – | –
CC(C)OC(=O)c1sc(-c2ccc(Cl)cc2)nc1C(Br)Br | 84.4% | 372 µM | 19.9 µM | – | –
CCSC(=O)c1sc(-c2ccc(Cl)cc2)nc1C(Br)Br | 99.7% | 81.4 µM | 1.6 µM | – | –
CSC(=O)c1sc(-c2ccc(Cl)cc2)nc1C(Br)Br | 99.6% | 369 µM | 1.4 µM | 256 | 24.7 h
CC(=O)c1sc(-c2ccc(Cl)cc2)nc1C(Br)Br | 99.9% | 83.5 µM | 1.3 µM | – | –
CN(C)/C=C/C(=O)c1sc(-c2ccc(Cl)cc2)nc1C(Br)Br | 99.8% | 38.2 µM | 11.4 µM | – | –
O=C(NCCO)c1sc(-c2ccc(Cl)cc2)nc1C(Br)Br | 99.8% | 40.8 µM | 2.9 µM | – | –
O=C(NC[C@@H](O)CO)c1sc(-c2ccc(Cl)cc2)nc1C(Br)Br | 99.9% | 158 µM | 1.1 µM | – | –
CCc1nc(-c2ccc(Cl)cc2)sc1C(=O)OC | -56.7% | – | – | – | –

SMILES | inhibition (INH) (Yellow fever virus [1]) | GI50 at 36 h [2] | EC50 (Yellow fever virus [3]) | selectivity ratio [4] | half-life [5]
COC(=O)c1sc(-c2ccc(Cl)cc2)nc1C(C)C | 14.7% | 49.6 µM | 58.7 µM | – | –
COC(=O)c1sc(-c2ccc(Cl)cc2)nc1C(C)(C)C | 20.9% | – | – | – | –
CCOC(=O)c1sc(-c2ccc(Cl)cc2)nc1-c1ccco1 | 50.3% | 465 µM | 311 µM | – | –
COCc1nc(-c2ccc(Cl)cc2)sc1C(=O)OC | 38.1% | 388 µM | 158 µM | – | –
CNC(=O)c1sc(-c2ccc(Cl)cc2)nc1COC | 99.7% | 50.8 µM | 2.9 µM | – | –
CNC(=O)c1sc(-c2ccc(Cl)cc2)nc1C=O | 37.5% | – | – | – | –
COC(=O)c1sc(-c2ccc(Cl)cc2)nc1C#N | 7.8% | – | – | – | –
COC(=O)c1sc(-c2ccc(Cl)cc2)nc1C(Cl)Cl | 99.9% | 34.1 µM | 52.8 µM | – | –
COC(=O)c1sc(-c2ccc(Cl)cc2)nc1CBr | 99.9% | 74.6 µM | 1.6 µM | – | –
COC(=O)c1sc(-c2ccc(Cl)cc2)nc1CS(C)(=O)=O | -74.7% | – | – | – | –
COC(=O)c1nc(-c2ccc(Cl)cc2)sc1C(=O)OC | 30.1% | – | – | – | –
COCc1nc(-c2ccc(Cl)cc2)sc1C(=O)N(C)C | 11.3% | – | – | – | –
CN(C)C(=O)c1sc(-c2ccc(Cl)cc2)nc1C=O | 5.5% | – | – | – | –
COC(=O)c1nc(-c2ccc(Cl)cc2)sc1C(=O)N(C)C | 74% | 99.7 µM | 51 µM | – | –
Cc1noc(-c2sc(-c3ccc(Cl)cc3)nc2C=O)n1 | 99.6% | 163 µM | 26.5 µM | – | –
COC(=O)c1nc(-c2ccc(Cl)cc2)sc1-c1nc(C)no1 | 1.5% | – | – | – | –
COC(=O)c1sc(-c2ccc(Cl)cc2)nc1C(Br)Br | 99.6% | 222 µM | 2.8 µM | 79 | 1.42 h
O=C(N[C@@H]1OC(CO)C(O)[C@H](O)[C@H]1O)c1sc(-c2ccc(Cl)cc2)nc1C(Br)Br (single isomer, unassigned) | 43.4% | – | – | – | –
